Measured values reported in ChEMBL document CHEMBL1240350, “In vitro activity of CEM-101 against Streptococcus pneumoniae and Streptococcus pyogenes with defined macrolide resistance mechanisms” (Antimicrob Agents Chemother, 2010).

What was measured:
Assay type in all cases: functional
Streptococcus pneumoniae [1] = assay: Antibacterial activity against macrolide-resistant Streptococcus pneumoniae harboring erm(B) gene after overnight incubation by agar dilution method
Summary of the method: (§1)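 Agar dilution MICs on Mueller-Hinton agar with 5% sheep blood. Inoculum 10^4 CFU/spot, incubated overnight at 35°C in ambient air. Clinical S. pneumoniae or group A streptococcal isolates; resistance genotypes (erm(B), erm(A), mef(A)/mef(E)) were assigned by PCR. S. pneumoniae ATCC 49619 served as QC strain in each run. Range, MIC50 and MIC90 reported per phenotype group.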

Streptococcus pneumoniae [2] = assay: Antibacterial activity against Streptococcus pneumoniae harboring erm(A) gene after overnight incubation by agar dilution method
Summary of the method: (§2)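 Clinical isolates collected 1998–2008, with macrolide-resistance genes confirmed by PCR. MICs by agar dilution on Mueller-Hinton agar with 5% sheep blood. Inoculum 10^4 CFU/spot, incubated overnight at 35°C in ambient air. S. pneumoniae ATCC 49619 was the quality-control strain in every run.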

Streptococcus pneumoniae [3] = assay: Antibacterial activity against penicillin-susceptible Streptococcus pneumoniae after overnight incubation by agar dilution method
Summary of the method: (§3)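 Agar dilution on Mueller-Hinton agar supplemented with 5% sheep blood. Inoculum 10^4 CFU/spot, incubated overnight at 35°C in ambient air. Test strains were clinical pneumococcal isolates. S. pneumoniae ATCC 49619 was included as the quality control strain in each run. MIC range, MIC50 and MIC90 were reported for each susceptibility category.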

Streptococcus pyogenes [4] = assay: Antibacterial activity against Streptococcus pyogenes harboring erm(B) gene after overnight incubation by agar dilution method; summary of the method: as §2
Streptococcus pyogenes [5] = assay: Antibacterial activity against macrolide-resistant Streptococcus pyogenes harboring erm(B) gene after overnight incubation by agar dilution method; summary of the method: as §1
Streptococcus pyogenes [6] = assay: Antibacterial activity against Streptococcus pyogenes harboring erm(A) gene after overnight incubation by agar dilution method; summary of the method: as §2
Streptococcus pneumoniae [7] = assay: Antibacterial activity against quinolone-resistant Streptococcus pneumoniae after overnight incubation by agar dilution method; summary of the method: as §3
Streptococcus pneumoniae [8] = assay: Antibacterial activity against macrolide-resistant Streptococcus pneumoniae harboring mef(A) gene after overnight incubation by agar dilution method; summary of the method: as §1
Streptococcus pneumoniae [9] = assay: Antibacterial activity against Streptococcus pneumoniae harboring erm(B) gene after overnight incubation by agar dilution method; summary of the method: as §2
Streptococcus pneumoniae [10] = assay: Antibacterial activity against Streptococcus pneumoniae harboring mutation in 23S rRNA after overnight incubation by agar dilution method; summary of the method: as §2
Streptococcus pyogenes [11] = assay: Antibacterial activity against macrolide-susceptible Streptococcus pyogenes after overnight incubation by agar dilution method
Summary of the method: (§4)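 Agar dilution on Mueller-Hinton agar supplemented with 5% sheep blood, inoculum 10^4 CFU/spot, read after overnight incubation at 35°C in ambient air. Clinical isolates with defined genotypes; S. pneumoniae ATCC 49619 quality control strain included in each run. MIC50/MIC90 are MICs inhibiting 50% and 90% of isolates.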

Streptococcus pyogenes [12] = assay: Antibacterial activity against Streptococcus pyogenes harboring mutation in L4 ribosomal protein after overnight incubation by agar dilution method; summary of the method: as §2
Streptococcus pyogenes [13] = assay: Antibacterial activity against macrolide-resistant Streptococcus pyogenes harboring erm(A) gene after overnight incubation by agar dilution method; summary of the method: as §1
Streptococcus pneumoniae [14] = assay: Antibacterial activity against penicillin-resistant Streptococcus pneumoniae after overnight incubation by agar dilution method; summary of the method: as §3
Streptococcus pneumoniae [15] = assay: Antibacterial activity against macrolide-resistant Streptococcus pneumoniae harboring mutation in L4 ribosomal protein after overnight incubation by agar dilution method; summary of the method: as §1
Streptococcus pyogenes [16] = assay: Antibacterial activity against Streptococcus pyogenes harboring mef(A) gene after overnight incubation by agar dilution method; summary of the method: as §2
Streptococcus pneumoniae [17] = assay: Antibacterial activity against quinolone-susceptible Streptococcus pneumoniae after overnight incubation by agar dilution method; summary of the method: as §3
Streptococcus pneumoniae [18] = assay: Antibacterial activity against Streptococcus pneumoniae harboring mef(A) gene after overnight incubation by agar dilution method; summary of the method: as §2
Streptococcus pneumoniae [19] = assay: Antibacterial activity against Streptococcus pneumoniae harboring mutation in L4 ribosomal protein after overnight incubation by agar dilution method; summary of the method: as §2
Streptococcus pneumoniae [20] = assay: Antibacterial activity against macrolide-susceptible Streptococcus pneumoniae after overnight incubation by agar dilution method; summary of the method: as §1
Streptococcus pyogenes [21] = assay: Antibacterial activity against macrolide-resistant Streptococcus pyogenes harboring mef(A) gene after overnight incubation by agar dilution method; summary of the method: as §1
Streptococcus pneumoniae [22] = assay: Antibacterial activity against penicillin-intermediate Streptococcus pneumoniae after overnight incubation by agar dilution method; summary of the method: as §4
Streptococcus pneumoniae [23] = assay: Antibacterial activity against macrolide-resistant Streptococcus pneumoniae harboring erm(B) and mef(A) gene after overnight incubation by agar dilution method; summary of the method: as §1
Streptococcus pneumoniae [24] = assay: Antibacterial activity against Streptococcus pneumoniae harboring erm(B) and mef(A) gene after overnight incubation by agar dilution method; summary of the method: as §2

COc1c(N2C[C@@H]3CCCN[C@@H]3C2)c(F)cc2c(=O)c(C(=O)O)cn(C3CC3)c12 [MOXIFLOXACIN]
0.25 µg/mL: MIC50 (Streptococcus pneumoniae [1]) | MIC (Streptococcus pneumoniae [2]) | MIC50 (Streptococcus pyogenes [4]) | MIC90 (Streptococcus pyogenes [4]) | MIC50 (Streptococcus pyogenes [5]) | MIC90 (Streptococcus pyogenes [5]) | MIC50 (Streptococcus pyogenes [6]) | MIC90 (Streptococcus pyogenes [6]) | MIC50 (Streptococcus pneumoniae [8]) | MIC50 (Streptococcus pneumoniae [9]) | MIC (Streptococcus pneumoniae [10]) | MIC50 (Streptococcus pyogenes [11]) | MIC90 (Streptococcus pyogenes [11]) | MIC (Streptococcus pyogenes [12]) | MIC50 (Streptococcus pyogenes [13]) | MIC90 (Streptococcus pyogenes [13])
4 µg/mL: MIC90 (Streptococcus pneumoniae [3]) | MIC50 (Streptococcus pneumoniae [7]) | MIC90 (Streptococcus pneumoniae [7])
0.5 µg/mL: MIC90 (Streptococcus pneumoniae [1]) | MIC50 (Streptococcus pneumoniae [3]) | MIC90 (Streptococcus pneumoniae [8]) | MIC90 (Streptococcus pneumoniae [9])

CC1(C)S[C@@H]2[C@H](NC(=O)Cc3ccccc3)C(=O)N2[C@H]1C(=O)O [PENICILLIN G]
0.015 µg/mL: MIC50 (Streptococcus pyogenes [4]) | MIC90 (Streptococcus pyogenes [4]) | MIC50 (Streptococcus pyogenes [5]) | MIC90 (Streptococcus pyogenes [5]) | MIC50 (Streptococcus pyogenes [16]) | MIC50 (Streptococcus pyogenes [6]) | MIC90 (Streptococcus pyogenes [6]) | MIC (Streptococcus pneumoniae [10]) | MIC50 (Streptococcus pyogenes [21]) | MIC50 (Streptococcus pyogenes [11]) | MIC90 (Streptococcus pyogenes [11]) | MIC (Streptococcus pyogenes [12]) | MIC50 (Streptococcus pyogenes [13]) | MIC90 (Streptococcus pyogenes [13])
16 µg/mL: MIC90 (Streptococcus pneumoniae [15]) | MIC90 (Streptococcus pneumoniae [19])
2 µg/mL: MIC90 (Streptococcus pneumoniae [20]) | MIC50 (Streptococcus pneumoniae [23]) | MIC50 (Streptococcus pneumoniae [24])
4 µg/mL: MIC90 (Streptococcus pneumoniae [1]) | MIC50 (Streptococcus pneumoniae [14]) | MIC50 (Streptococcus pneumoniae [15]) | MIC90 (Streptococcus pneumoniae [17]) | MIC90 (Streptococcus pneumoniae [7]) | MIC90 (Streptococcus pneumoniae [18]) | MIC50 (Streptococcus pneumoniae [19]) | MIC90 (Streptococcus pneumoniae [8]) | MIC90 (Streptococcus pneumoniae [9]) | MIC90 (Streptococcus pneumoniae [23]) | MIC90 (Streptococcus pneumoniae [24])
0.06 µg/mL: MIC90 (Streptococcus pneumoniae [3])
1 µg/mL: MIC50 (Streptococcus pneumoniae [1]) | MIC50 (Streptococcus pneumoniae [17]) | MIC50 (Streptococcus pneumoniae [20]) | MIC50 (Streptococcus pneumoniae [9]) | MIC90 (Streptococcus pneumoniae [22])
0.125 µg/mL: MIC50 (Streptococcus pneumoniae [18]) | MIC50 (Streptococcus pneumoniae [8])
8 µg/mL: MIC90 (Streptococcus pneumoniae [14])
0.5 µg/mL: MIC50 (Streptococcus pneumoniae [22])
0.03 µg/mL: MIC (Streptococcus pneumoniae [2]) | MIC50 (Streptococcus pneumoniae [3]) | MIC90 (Streptococcus pyogenes [16]) | MIC90 (Streptococcus pyogenes [21])
0.25 µg/mL: MIC50 (Streptococcus pneumoniae [7])
